In data set [1] the target is Casein kinase I isoform epsilon (Homo sapiens, UniProt P49674). As to the kind of experiment: Inhibition of human CK1epsilon using biotin peptide substrate after 1 hr by scintillation counting method.
Data set [2] can be described thus: Inhibition of rat AMP kinase using SAMS peptide substrate in the presence of AMP after 1 hr by scintillation counting method. In short, it runs like this:
(§1)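 Kinase buffer: 50 mmol/L Tris-HCl pH 7.5, 10 mmol/L MgCl2, 1 mmol/L EGTA, 1 mmol/L DTT, 25 mmol/L β-glycerophosphate, 1 mmol/L NaF, 0.01% BSA. It contained kinase, peptide substrate and activators. Compound was added in DMSO with 1 μmol/L final ATP. PKC-ζ, AMPK and pdk1 were commercial enzymes.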

Data set [3] addresses Glycogen synthase kinase-3 alpha (Homo sapiens, UniProt P49840). Briefly: Inhibition of human GSK3alpha using biotin-CREB peptide substrate after 1 hr by scintillation counting method.
A further data set concerns the target Angiopoietin-1 receptor (Homo sapiens, UniProt Q02763).
The nature of data set [4]: Inhibition of human DNA-dependent protein kinase using PI as substrate after 1 hr by scintillation counting method.
Data set [5] deals with Insulin-like growth factor 1 receptor (Homo sapiens, UniProt P08069).
Data set [6] has as its target Mitogen-activated protein kinase 1 (Homo sapiens, UniProt P28482). Briefly: Inhibition of human ERK2 using myelin basic protein substrate after 1 hr by scintillation counting method.
For data set [7], the target named is Glycogen synthase kinase-3 beta (Homo sapiens, UniProt P49841). Briefly: Inhibition of human GSK3beta using biotin-CREB peptide substrate after 1 hr by scintillation counting method.
Data set [8] has as its target Vascular endothelial growth factor receptor 1 (Homo sapiens, UniProt P17948).
Data set [9] has as its target Vascular endothelial growth factor receptor 2 (Homo sapiens, UniProt P35968).
Data set [10] can be described thus: Inhibition of human GSK3 using biotin-CREB peptide substrate after 1 hr by scintillation counting method.
Data set [11] addresses T1, 3-phosphoinositide-dependent protein kinase 1 (Homo sapiens, UniProt O15530).
T1 sequence (O15530 whole entry): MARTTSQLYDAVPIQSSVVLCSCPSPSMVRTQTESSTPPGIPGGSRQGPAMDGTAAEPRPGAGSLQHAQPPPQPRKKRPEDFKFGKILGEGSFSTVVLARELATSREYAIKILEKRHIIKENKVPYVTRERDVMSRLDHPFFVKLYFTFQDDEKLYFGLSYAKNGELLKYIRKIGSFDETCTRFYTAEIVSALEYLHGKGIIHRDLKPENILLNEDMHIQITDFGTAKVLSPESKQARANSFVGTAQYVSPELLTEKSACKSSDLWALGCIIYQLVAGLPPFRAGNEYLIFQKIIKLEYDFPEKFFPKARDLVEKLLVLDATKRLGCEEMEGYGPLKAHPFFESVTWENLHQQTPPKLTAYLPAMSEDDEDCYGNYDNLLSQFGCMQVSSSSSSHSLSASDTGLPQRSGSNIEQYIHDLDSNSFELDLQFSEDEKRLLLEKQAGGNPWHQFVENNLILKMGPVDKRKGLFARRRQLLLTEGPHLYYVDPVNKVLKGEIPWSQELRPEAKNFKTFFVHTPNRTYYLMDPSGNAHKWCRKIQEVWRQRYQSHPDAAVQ
Briefly: Inhibition of human PDK1 using unactivated AKT substrate in presence of COPC, DOPS and PIP3 activators after 1 hr by scintillation counting method. In short, it runs like this: as §1

The target in data set [12] is RAC-alpha serine/threonine-protein kinase (Homo sapiens, UniProt P31749). Briefly: Inhibition of human AKT1/PKB using phospho-AKT peptide substrate after 1 hr by scintillation counting method.
Data set [13] deals with T2, Protein kinase C zeta type (Homo sapiens, UniProt Q05513).
T2 sequence (Q05513 whole entry): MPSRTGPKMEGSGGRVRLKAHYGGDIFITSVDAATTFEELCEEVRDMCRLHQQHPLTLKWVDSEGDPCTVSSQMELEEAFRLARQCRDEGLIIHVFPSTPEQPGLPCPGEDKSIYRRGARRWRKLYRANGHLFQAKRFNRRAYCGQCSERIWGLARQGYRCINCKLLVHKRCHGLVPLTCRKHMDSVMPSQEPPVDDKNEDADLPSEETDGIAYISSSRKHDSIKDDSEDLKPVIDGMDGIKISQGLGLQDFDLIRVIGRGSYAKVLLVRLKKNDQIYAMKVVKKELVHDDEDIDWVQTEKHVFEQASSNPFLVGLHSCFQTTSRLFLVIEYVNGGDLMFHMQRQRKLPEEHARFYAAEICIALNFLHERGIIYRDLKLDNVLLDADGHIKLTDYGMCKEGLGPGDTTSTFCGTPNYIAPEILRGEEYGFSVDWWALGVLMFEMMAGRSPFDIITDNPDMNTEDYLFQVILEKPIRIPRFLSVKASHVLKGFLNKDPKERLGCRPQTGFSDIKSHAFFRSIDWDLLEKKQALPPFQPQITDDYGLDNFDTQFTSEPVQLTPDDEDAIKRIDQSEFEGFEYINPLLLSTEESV
Briefly: Inhibition of human PKCzeta using biotin-PKC-86 peptide substrate after 30 mins in the presence of phosphatidylserine and diacylglycerol activators by scintillation counting. The essentials: as §1

The target in data set [14] is Fibroblast growth factor receptor 1 (Homo sapiens, UniProt P11362).
Sequence of Fibroblast growth factor receptor 1 (P11362 whole entry): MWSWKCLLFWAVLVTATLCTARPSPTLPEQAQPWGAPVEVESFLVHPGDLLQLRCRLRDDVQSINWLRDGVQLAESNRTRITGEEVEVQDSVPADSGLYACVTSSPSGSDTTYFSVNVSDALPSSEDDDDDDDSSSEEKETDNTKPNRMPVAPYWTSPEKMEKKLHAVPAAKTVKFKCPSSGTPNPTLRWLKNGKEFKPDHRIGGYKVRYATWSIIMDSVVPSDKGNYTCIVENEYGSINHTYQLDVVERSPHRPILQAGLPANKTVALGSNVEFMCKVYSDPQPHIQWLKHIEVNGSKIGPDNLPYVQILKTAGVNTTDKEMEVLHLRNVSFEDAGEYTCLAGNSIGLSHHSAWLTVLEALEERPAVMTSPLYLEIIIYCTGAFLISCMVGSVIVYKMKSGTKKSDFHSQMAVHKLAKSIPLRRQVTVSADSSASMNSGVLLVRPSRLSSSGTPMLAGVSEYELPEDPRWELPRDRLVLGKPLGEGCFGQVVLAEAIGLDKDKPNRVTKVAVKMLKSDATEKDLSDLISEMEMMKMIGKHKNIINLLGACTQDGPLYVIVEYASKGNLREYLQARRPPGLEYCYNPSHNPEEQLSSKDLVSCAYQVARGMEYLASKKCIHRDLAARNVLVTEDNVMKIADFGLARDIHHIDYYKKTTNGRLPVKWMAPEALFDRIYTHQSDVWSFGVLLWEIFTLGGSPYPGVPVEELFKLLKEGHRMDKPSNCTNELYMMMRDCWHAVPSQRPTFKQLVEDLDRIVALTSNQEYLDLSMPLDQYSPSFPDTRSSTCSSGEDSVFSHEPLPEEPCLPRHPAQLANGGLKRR
Data set [15] in a line: Stability in dog liver microsomes assessed as half life. Type of data set: ADME, Canis lupus familiaris, microsome. On the technique in general: Liver microsomes are a subcellular fraction often used to study metabolism.
Data set [16] is described as follows: Oral bioavailability in diabetic ZDF fa/fa rat at 8 mg/kg administered 4.5 and 0.5 hrs prior to oral glucose challenge. Type of data set: ADME, organism-based. The following applies: in vivo.
Data set [17] can be described thus: Plasma concentration in diabetic db/db mouse at 30 mg/kg administered at 4.5 and 0.5 hrs prior to oral glucose challenge measured 20 mins post second dose. The conditions noted are these: plasma.
Data set [18] concerns the target Cyclin-dependent kinase 1 (Homo sapiens, UniProt P06493). Briefly: Inhibition of human CDC2 using biotin histone H1 peptide substrate after 1 hr by scintillation counting method.
Data set [19] can be described thus: Inhibition of GSK3 expressed in CHO-IR cells expressing human insulin receptor assessed as glycogen synthase activation after 30 mins by filter paper assay. The format is cell-based, Cavia porcellus.
In data set [20] the test system is Rattus norvegicus. Briefly: Antidiabetic activity in diabetic ZDF fa/fa rat assessed as reduction in plasma glucose AUC at 8 mg/kg administered 4.5 and 0.5 hrs prior to oral glucose challenge by oral glucose tolerance test. On the set-up: scale not given: the % may be the effect or the level left. Type of data set: functional. In short, it runs like this:
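Obese 10-week-old ZDF (fa/fa) rats, n = 8/group, fasted overnight, given 8 mg/kg orally at 4.5 and 0.5 h before oral glucose challenge. Efficacy is the percent reduction in plasma glucose AUC versus untreated animals. Formulations were 15% captisol, 1% CMC or water with pH adjusted.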

Data set [21] is described as follows: Half life in diabetic ZDF fa/fa rat at 8 mg/kg administered 4.5 and 0.5 hrs prior to oral glucose challenge. The format is ADME, organism-based. The conditions noted are these: in vivo.
Data set [22] in a line: Stability in rat liver microsomes assessed as half life. Type of data set: ADME, microsome.
Data set [23] addresses T3, Serine/threonine-protein kinase Chk1 (Homo sapiens, UniProt O14757).
T3 sequence (O14757 whole entry): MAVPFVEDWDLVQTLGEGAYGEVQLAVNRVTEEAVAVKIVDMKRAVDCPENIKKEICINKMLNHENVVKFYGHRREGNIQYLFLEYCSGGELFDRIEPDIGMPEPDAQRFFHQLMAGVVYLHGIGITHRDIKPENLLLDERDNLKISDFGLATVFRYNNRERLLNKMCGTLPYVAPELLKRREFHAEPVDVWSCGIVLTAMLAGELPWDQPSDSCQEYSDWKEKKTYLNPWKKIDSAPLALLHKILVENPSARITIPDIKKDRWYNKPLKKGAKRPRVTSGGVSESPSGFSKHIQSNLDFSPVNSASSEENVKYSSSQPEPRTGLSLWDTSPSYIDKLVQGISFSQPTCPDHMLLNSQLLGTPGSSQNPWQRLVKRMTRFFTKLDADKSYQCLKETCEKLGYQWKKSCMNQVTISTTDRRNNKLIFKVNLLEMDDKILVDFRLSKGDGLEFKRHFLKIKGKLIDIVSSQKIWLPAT
Briefly: Inhibition of human CHK1 using biotin-CDC25 peptide substrate after 1 hr by scintillation counting method.

A short description of data set [24]: Inhibition of human phosphatidylinositol (PI) 3-kinase using PI as substrate after 1 hr by scintillation counting method.
Data set [25] has as its system Rattus norvegicus. Briefly: Antidiabetic activity in 12 weeks old obese ZDF fa/fa rat assessed as increase in plasma glucose disposal at 30 mg/kg dosed at 4.5 and 0.5 hrs prior to oral glucose challenge by oral glucose tolerance test. Type of data set: functional, organism-based.
Data set [26] in a line: Inhibition of human phosphodiesterase 3 using cAMP substrate after 20 mins by scintillation counting.
The subject of data set [27] is Mus musculus. As to the kind of experiment: Antiobesity activity in diabetic […] mouse assessed as improvement in glucose tolerance administered at 30 mg/kg, po measured post glucose challenge by oral glucose tolerance test relative to control. Type of data set: functional, organism-based. The essentials:
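ob/ob mice aged 9–10 weeks, 6–8 per group, given an oral glucose tolerance test with oral dosing at −4.5 and −0.5 h (vehicle captisol). Plasma glucose and insulin were measured after the glucose challenge. Values are mean ± SEM.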

Data set [28] deals with Mus musculus. As to the kind of experiment: Antidiabetic activity in diabetic db/db mouse assessed as reduction in plasma glucose AUC administered orally at 4.5 and 0.5 hrs prior to oral glucose challenge by oral glucose tolerance test. The format is functional. The essentials: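 db/db mice, 6–8 per group, fasted ~6 h, dosed orally at 30 mg/kg at −4.5 and −0.5 h before oral glucose challenge. Efficacy is the percent reduction in plasma glucose AUC versus untreated animals. Vehicle was 15% captisol, 1% CMC or pH-adjusted water.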

The test system of data set [29] is Rattus norvegicus. As to the kind of experiment: Antihyperglycemic activity in diabetic ZDF fa/fa rat assessed as plasma glucose levels at 5 mg/kg, iv prime dose with continuous infusion at 64 ug/kg/min for 4 days (reference value: 223 +/- 18 mg/dL). The format is functional.
The species entered for data set [30] is Mus musculus. As to the kind of experiment: Antidiabetic activity in streptozotocin-treated mouse fed with high fat diet assessed as reduction in post-challenge glucose AUC. Further details: scale not given: the % may be the effect or the level left. Type of data set: functional. In short, it runs like this:
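Mice on a high-fat diet with intermittent streptozotocin were dosed orally at −4.5 and −0.5 h before oral glucose challenge. Post-challenge glucose AUC and insulin were measured.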

The subject of data set [31] is Mus musculus. As to the kind of experiment: Antiobesity activity in diabetic […] mouse assessed as improvement in glucose tolerance administered at 30 mg/kg, po measured post glucose challenge and measured after 20 hrs post compound dose by oral glucose tolerance test relative to control. Type of data set: functional, organism-based.
For data set [32], the system named is Rattus norvegicus. As to the kind of experiment: Antihyperglycemic activity in diabetic ZDF fa/fa rat assessed as plasma glucose levels at 30 mg/kg, po administered as single dose measured after 60 mins (reference value: 500 to 550 mg/dl). Type of data set: functional. In short, it runs like this: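 Twelve-week-old male ZDF (fa/fa) rats with fasted basal glucose of 500–550 mg/dL, food removed 3–4 h before dosing. A single oral dose was given with vehicle 15% captisol. Plasma glucose and insulin were measured from serial tail-snip bleeds, n = 8/group, mean ± SEM.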

pEC50, pIC50, pKi: −log10 of the molar value. Activity calls are given as the source filed them.

Sequence of Casein kinase I isoform epsilon (P49674 whole entry, canonical isoform): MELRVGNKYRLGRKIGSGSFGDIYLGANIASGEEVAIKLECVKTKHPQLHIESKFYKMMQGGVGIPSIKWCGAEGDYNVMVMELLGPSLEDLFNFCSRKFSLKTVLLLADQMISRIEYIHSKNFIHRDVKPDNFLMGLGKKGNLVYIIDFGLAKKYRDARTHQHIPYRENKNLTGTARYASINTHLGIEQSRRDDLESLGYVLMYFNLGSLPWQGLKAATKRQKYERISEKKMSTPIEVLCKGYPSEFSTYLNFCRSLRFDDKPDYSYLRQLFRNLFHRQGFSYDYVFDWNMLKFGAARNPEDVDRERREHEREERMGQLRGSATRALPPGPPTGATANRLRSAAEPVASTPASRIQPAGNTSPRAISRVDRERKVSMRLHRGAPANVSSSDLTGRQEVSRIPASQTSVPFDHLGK
Sequence of Mitogen-activated protein kinase 1 (P28482 whole entry): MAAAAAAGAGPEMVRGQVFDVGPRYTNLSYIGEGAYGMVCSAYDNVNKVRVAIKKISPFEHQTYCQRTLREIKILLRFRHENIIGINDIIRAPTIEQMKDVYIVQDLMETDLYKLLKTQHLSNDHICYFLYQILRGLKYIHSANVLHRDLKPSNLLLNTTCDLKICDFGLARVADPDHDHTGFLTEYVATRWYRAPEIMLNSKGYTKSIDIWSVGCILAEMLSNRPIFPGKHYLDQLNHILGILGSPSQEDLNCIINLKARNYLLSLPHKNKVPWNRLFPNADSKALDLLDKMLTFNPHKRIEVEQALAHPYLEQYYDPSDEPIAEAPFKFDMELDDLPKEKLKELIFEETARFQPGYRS
Sequence of Glycogen synthase kinase-3 alpha (P49840 whole entry): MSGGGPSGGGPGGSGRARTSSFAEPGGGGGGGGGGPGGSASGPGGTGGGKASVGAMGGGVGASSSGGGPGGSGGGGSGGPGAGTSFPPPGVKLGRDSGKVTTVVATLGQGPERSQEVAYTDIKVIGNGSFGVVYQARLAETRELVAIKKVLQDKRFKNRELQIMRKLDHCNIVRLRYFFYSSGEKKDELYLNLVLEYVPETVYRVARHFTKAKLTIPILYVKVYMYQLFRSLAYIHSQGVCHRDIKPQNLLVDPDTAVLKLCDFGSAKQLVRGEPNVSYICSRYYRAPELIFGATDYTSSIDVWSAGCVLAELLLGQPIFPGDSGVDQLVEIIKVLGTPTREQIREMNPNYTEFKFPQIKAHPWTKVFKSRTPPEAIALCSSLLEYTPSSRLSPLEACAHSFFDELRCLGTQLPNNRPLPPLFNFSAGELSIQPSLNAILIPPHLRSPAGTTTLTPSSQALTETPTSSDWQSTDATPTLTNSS
Sequence of Cyclin-dependent kinase 1 (P06493 whole entry): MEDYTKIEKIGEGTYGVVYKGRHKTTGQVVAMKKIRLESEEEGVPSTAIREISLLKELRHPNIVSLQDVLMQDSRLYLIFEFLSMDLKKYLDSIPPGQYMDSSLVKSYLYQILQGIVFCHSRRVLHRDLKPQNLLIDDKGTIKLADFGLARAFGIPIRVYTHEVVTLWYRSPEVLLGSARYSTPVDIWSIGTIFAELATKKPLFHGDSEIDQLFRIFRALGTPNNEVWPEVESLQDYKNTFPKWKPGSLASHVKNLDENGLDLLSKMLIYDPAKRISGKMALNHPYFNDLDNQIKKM
Sequence of Vascular endothelial growth factor receptor 1 (P17948 whole entry): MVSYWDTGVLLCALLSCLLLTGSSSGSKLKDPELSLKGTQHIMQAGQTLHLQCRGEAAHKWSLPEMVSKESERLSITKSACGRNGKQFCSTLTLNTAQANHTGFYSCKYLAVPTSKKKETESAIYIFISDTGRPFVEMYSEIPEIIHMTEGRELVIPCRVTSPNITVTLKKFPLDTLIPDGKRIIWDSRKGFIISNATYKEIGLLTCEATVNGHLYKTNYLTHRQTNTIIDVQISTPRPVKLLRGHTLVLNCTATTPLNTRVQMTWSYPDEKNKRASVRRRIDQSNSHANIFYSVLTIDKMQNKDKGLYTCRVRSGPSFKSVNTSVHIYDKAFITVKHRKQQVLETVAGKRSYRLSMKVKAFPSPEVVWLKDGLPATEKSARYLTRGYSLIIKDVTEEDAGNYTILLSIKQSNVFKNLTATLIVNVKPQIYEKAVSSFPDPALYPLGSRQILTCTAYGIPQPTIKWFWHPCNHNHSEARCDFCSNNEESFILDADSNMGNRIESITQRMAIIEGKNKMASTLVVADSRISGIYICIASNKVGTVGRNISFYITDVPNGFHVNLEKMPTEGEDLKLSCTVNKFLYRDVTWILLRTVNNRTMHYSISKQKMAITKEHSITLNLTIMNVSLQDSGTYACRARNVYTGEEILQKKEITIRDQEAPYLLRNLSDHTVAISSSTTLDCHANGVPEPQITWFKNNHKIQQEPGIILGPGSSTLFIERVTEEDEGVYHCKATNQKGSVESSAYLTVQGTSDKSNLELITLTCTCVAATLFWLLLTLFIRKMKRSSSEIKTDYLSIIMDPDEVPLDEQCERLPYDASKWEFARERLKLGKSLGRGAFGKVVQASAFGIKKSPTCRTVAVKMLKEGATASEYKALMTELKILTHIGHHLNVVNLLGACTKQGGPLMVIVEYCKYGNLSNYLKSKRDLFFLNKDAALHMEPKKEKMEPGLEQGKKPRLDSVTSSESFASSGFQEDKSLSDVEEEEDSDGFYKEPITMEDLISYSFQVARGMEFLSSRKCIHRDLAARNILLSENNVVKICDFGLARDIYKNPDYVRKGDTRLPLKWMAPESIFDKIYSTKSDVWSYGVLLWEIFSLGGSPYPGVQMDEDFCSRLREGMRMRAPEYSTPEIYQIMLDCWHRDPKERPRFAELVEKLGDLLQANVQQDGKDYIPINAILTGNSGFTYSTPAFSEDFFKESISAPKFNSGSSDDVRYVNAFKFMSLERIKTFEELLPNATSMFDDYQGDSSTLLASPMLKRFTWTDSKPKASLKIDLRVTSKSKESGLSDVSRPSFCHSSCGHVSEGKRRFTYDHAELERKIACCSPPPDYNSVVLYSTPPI
Sequence of Vascular endothelial growth factor receptor 2 (P35968 whole entry): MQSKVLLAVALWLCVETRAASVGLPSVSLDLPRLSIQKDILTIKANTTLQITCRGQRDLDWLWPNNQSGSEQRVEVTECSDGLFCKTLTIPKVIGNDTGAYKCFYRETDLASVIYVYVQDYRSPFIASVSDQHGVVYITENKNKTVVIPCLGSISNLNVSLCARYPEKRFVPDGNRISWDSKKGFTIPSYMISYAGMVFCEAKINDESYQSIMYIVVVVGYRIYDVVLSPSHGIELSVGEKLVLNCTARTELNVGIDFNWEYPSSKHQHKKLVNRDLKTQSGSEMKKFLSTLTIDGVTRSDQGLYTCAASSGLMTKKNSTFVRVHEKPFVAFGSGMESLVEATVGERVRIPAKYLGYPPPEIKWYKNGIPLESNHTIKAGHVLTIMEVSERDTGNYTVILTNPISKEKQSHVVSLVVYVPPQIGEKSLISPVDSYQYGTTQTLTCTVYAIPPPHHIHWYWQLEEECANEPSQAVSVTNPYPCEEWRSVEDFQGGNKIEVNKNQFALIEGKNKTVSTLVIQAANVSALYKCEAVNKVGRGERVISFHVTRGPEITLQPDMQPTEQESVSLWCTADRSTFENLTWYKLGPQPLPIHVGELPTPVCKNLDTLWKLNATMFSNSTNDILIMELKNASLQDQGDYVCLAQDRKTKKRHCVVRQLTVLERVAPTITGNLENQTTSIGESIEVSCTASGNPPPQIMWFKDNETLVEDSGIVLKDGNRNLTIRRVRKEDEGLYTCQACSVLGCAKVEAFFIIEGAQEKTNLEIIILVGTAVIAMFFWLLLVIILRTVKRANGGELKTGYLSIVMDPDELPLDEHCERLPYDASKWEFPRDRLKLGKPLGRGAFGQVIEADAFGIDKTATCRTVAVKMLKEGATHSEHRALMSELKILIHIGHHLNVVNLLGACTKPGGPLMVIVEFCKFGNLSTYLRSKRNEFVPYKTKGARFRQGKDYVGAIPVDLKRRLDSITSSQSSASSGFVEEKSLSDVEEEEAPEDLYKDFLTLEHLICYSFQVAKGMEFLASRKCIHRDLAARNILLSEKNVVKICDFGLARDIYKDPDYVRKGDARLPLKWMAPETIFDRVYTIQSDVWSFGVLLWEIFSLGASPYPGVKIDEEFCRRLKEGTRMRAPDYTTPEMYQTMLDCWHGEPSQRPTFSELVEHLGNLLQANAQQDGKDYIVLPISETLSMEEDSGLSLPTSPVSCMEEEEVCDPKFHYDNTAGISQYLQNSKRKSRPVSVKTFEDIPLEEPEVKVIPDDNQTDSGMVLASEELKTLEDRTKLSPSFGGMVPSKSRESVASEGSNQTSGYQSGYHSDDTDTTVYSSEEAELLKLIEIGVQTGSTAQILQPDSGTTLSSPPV

On to `Nc1nc(NCCNc2ncc(-c3ncc[nH]3)c(-c3ccc(Cl)cc3Cl)n2)ccc1[N+](=O)[O-]`, for which the pIC50 in [1] is less than 5.00; in data set [2] it was less than 5.00; in data set [3] it was 7.57; at Angiopoietin-1 receptor, less than 4.60; in data set [4], less than 5.00; in data set [5], less than 5.00. In addition, the pIC50 in [6] was less than 5.00; in [7] it was 9.22; in data set [8], less than 5.30; in data set [9], less than 5.30; in [10], 9.00; in data set [11], less than 5.00. Moreover, the pIC50 in data set [12] was less than 5.00; in data set [13] it was less than 5.00; in [14] it was less than 5.30; in data set [18] it was less than 5.00; in data set [23], less than 5.00; in data set [24] it was less than 5.30. Moreover, the half-life in data set [15] is more than 30 min; in data set [21] it was 46 min; in [22], more than 30 min. The molecule also had a bioavailability in [16] of 6%. Further, the concentration at 20 min in data set [17] came out at 19000 ng/mL. Further, the pEC50 in [19] is 6.59. Besides, the Activity in the data set with Rattus norvegicus [20] turned out to be 29%.
As for `Cc1cnc(-c2cnc(NCCNc3ccc(C#N)cn3)nc2-c2ccc(Cl)cc2Cl)[nH]1` [LADUVIGLUSIB], the result in the data set with Rattus norvegicus [25], with Mus musculus [27] and in the data set with Mus musculus [31] was Active. Besides, the pIC50 was less than 5.00 in data set [2], less than 5.00 in data set [4], 8.30 in data set [10] and less than 5.00 in [24]. In [26], this molecule showed a pKi of 5.08. Besides, the Activity entry in the data set on Mus musculus [28] is “Dose-dependent effect”; in the data set on Rattus norvegicus [29], 116 mg/dL; in the data set listed under Mus musculus [30], 53%; in the data set with Rattus norvegicus [32], “>=150 mg/dl”; with Rattus norvegicus [20], 38%. In addition, in [19], the negative-log EC50 (pEC50) was 6.11.

Broadly, the pIC50 is the IC50 on a negative log10 scale, so that one unit is a factor of ten. As usually defined, the half-life is the time needed for the level to fall by half in the phase considered. What is called pEC50 is −log10 of the EC50, conventionally taken in molar units. The pKi is the negative decadic logarithm of the Ki, by convention in mol/L.

The values are drawn from ChEMBL document CHEMBL4020814, “Synthesis, Binding Mode, and Antihyperglycemic Activity of Potent and Selective (5-Imidazol-2-yl-4-phenylpyrimidin-2-yl)[2-(2-pyridylamino)ethyl]amine Inhibitors of Glycogen Synthase Kinase 3” (J Med Chem, 2017).
